# Measurements collected from several papers.
# Lines come from different studies, so protocols differ.
# Transmembrane protease serine 6: Transmembrane protease serine 6 (Homo sapiens, UniProt Q8IU80)
# Palmitoyl-protein thioesterase 1: Palmitoyl-protein thioesterase 1 (Homo sapiens, UniProt P50897)
# EGFR L858R/T790M: Epidermal growth factor receptor (EGFR, Homo sapiens, UniProt P00533, L858R/T790M)
# EGFR: Epidermal growth factor receptor (EGFR, Homo sapiens, UniProt P00533)
SMILES,target,assay,conditions,quantity,value
CC(C)C(C)(NC(=O)[C@H](Cc1cscn1)NC(=O)CCc1ccccc1)C(=O)N[C@@H](CCCNC(=N)N)C(=O)c1nc2ccccc2s1 (stereo partly drawn),Transmembrane protease serine 6,"enzyme activity, inhibitor",0.1 µM,remaining activity,96%
CCCCCCCCCCCCCCCC(=O)O,Palmitoyl-protein thioesterase 1,"enzyme activity, inhibitor",125 µM,inhibition,42.4%
Cc1ncc(CN2CCc3ccccc3C2)c2cc(C(=O)c3ccc4c(c3)OCCO4)oc12,EGFR L858R/T790M,"enzyme activity, inhibitor, ADP detection",1 µM,inhibition,65 to 75%
C=C1CC[C@H]2C(=C)CC[C@H]3C(=C)C(=O)O[C@@H]3[C@@H]12,Palmitoyl-protein thioesterase 1,"enzyme activity, inhibitor",125 µM,inhibition,4.92%
Cc1ccc2c(-c3cc4c(CNCc5ccco5)cnc(C)c4o3)cc(=O)oc2c1C,EGFR,"enzyme activity, inhibitor, ADP detection",1 µM,inhibition,0 to 40%
CC1([C@H](NC(=O)[C@H](Cc2cscn2)NC(=O)CCc2ccccc2)C(=O)N[C@@H](CCCNC(=N)N)C(=O)c2nc3ccccc3s2)CC1,Transmembrane protease serine 6,"enzyme activity, inhibitor",0.1 µM,remaining activity,36%
COc1cc(-c2cncc3c2CN(C)Cc2cc(N4CCNCC4)ccc2-3)cc(OC)c1OC,"Wee1-like protein kinase (WEE1, Homo sapiens, UniProt P30291)","enzyme activity, inhibitor",1 µM,remaining activity,95%
CC(C)(NC(=O)[C@H](Cc1cscn1)NC(=O)CCc1ccccc1)C(=O)N[C@@H](CCCNC(=N)N)C(=O)c1nc2ccccc2s1,Transmembrane protease serine 6,"enzyme activity, inhibitor",0.1 µM,remaining activity,22%
CNc1ncc2c(/C=C/C(=O)N3CCC(OC)CC3)nn(Cc3cccc(C(F)(F)F)c3)c2n1,"Serine/threonine-protein kinase B-raf (BRAF, Homo sapiens, UniProt P15056)","enzyme activity, inhibitor, radiometric",1 µM,remaining activity,79%
N=C(N)NCCC[C@H](NC(=O)[C@H](Cc1ccc2ccccc2c1)NC(=O)[C@H](Cc1cscn1)NC(=O)CCc1ccccc1)C(=O)c1nc2ccccc2s1,Transmembrane protease serine 6,"enzyme activity, inhibitor",0.1 µM,remaining activity,8%
[H]/N=C(\N/C(=N/[H])Nc1ccc(Cl)cc1)NC(C)C,Palmitoyl-protein thioesterase 1,"enzyme activity, inhibitor",125 µM,inhibition,-0.79%
Cc1cc([C@@H](C)Nc2ccccc2C(=O)O)c2nc(N3CCC(F)(F)CC3)c(C#N)c(=O)n2c1,"Mitogen-activated protein kinase 8 (MAPK8, Homo sapiens, UniProt P45983)","binding, competition with immobilised ligand",10 µM,remaining binding,100%
C=CC(=O)N1CCC(COCC(=O)N2CCN(c3nc(-c4cnc(N)nc4C(F)F)nc(N4CCOC[C@@H]4C)n3)CC2)CC1,"Ribosomal protein S6 kinase alpha-2, N-terminal kinase domain (RPS6KA2, Homo sapiens, UniProt Q15349)","binding, competition with immobilised ligand",1 µM,remaining binding,100%
C/C=C\c1ccc(O)c(OC)c1,Palmitoyl-protein thioesterase 1,"enzyme activity, inhibitor",312 µM,inhibition,22.2%
CC1(C)C=Cc2c(ccc3c2OC[C@@H](c2ccc(O)cc2O)C3)O1,"Neuronal acetylcholine receptor; alpha4/beta2 (Homo sapiens, UniProt P17787+P43681)","ion current, two-electrode voltage clamp","13 µM, oocytes",inhibition,> 50%
N=C(N)NCCC[C@H](NC(=O)[C@H](Cc1cccc(I)c1)NC(=O)[C@H](Cc1cscn1)NC(=O)CCc1ccccc1)C(=O)c1nc2ccccc2s1,Transmembrane protease serine 6,"enzyme activity, inhibitor",0.1 µM,remaining activity,92%
C=C1C(=O)O[C@@H]2/C=C(\C)CC/C=C(\C)CC[C@@H]12,Palmitoyl-protein thioesterase 1,"enzyme activity, inhibitor",125 µM,inhibition,6.21%
CC(C)(C)C[C@H](NC(=O)[C@H](Cc1cscn1)NC(=O)CCc1ccccc1)C(=O)N[C@@H](CCCNC(=N)N)C(=O)c1nc2ccccc2s1,Transmembrane protease serine 6,"enzyme activity, inhibitor",0.1 µM,remaining activity,3%
Cc1ccc2c(-c3cc4c(CN5CCN(Cc6ccccn6)CC5)cnc(C)c4o3)cc(=O)oc2c1,"Epidermal growth factor receptor (EGFR, Homo sapiens, UniProt P00533, C797S/L858R/T790M)","enzyme activity, inhibitor, ADP detection",1 µM,inhibition,75%
O=C(CCn1c(=O)ccc2ccccc21)N1CCOCC1,EGFR,"enzyme activity, inhibitor",10 µM,inhibition,86.8%
CC(C)(C)c1ccc(C[C@H](NC(=O)[C@H](Cc2cscn2)NC(=O)CCc2ccccc2)C(=O)N[C@@H](CCCNC(=N)N)C(=O)c2nc3ccccc3s2)cc1,Transmembrane protease serine 6,"enzyme activity, inhibitor",0.1 µM,remaining activity,98%
Nc1ccc(C(=O)NCC(=O)O)cc1,Palmitoyl-protein thioesterase 1,"enzyme activity, inhibitor",125 µM,inhibition,10.1%
Cc1ncc(CN2CCN(Cc3ccccn3)CC2)c2cc(C(=O)c3ccc4c(c3)OCCO4)oc12,EGFR L858R/T790M,"enzyme activity, inhibitor, ADP detection",1 µM,inhibition,65 to 75%
COc1ccc2[nH]cc(CCNC(C)=O)c2c1,Palmitoyl-protein thioesterase 1,"enzyme activity, inhibitor",125 µM,inhibition,8.97%
Cc1ccc2c(-c3cc4c(CNCc5cccnc5)cnc(C)c4o3)cc(=O)oc2c1C,EGFR,"enzyme activity, inhibitor, ADP detection",1 µM,inhibition,90 to 100%
N=C(N)NCCC[C@H](NC(=O)[C@@H](NC(=O)[C@H](Cc1cscn1)NC(=O)CCc1ccccc1)c1ccccc1)C(=O)c1nc2ccccc2s1,Transmembrane protease serine 6,"enzyme activity, inhibitor",0.1 µM,remaining activity,6%
C=C1C(=O)O[C@H]2[C@H]1CC/C(C)=C/CC[C@@]1(C)O[C@@H]21,Palmitoyl-protein thioesterase 1,"enzyme activity, inhibitor",125 µM,inhibition,-5.16%
